Reference: ChEMBL document CHEMBL3272134, “Diastereoisomers of 5,10-methylene-5,6,7,8-tetrahydropteroyl-D-glutamic acid” (J Med Chem, 1977)
Active and inactive are the calls of the source. The rule behind the calls is not given here.

B1: Thymidylate synthase (Lactobacillus casei), P00469 (protein)
chain: MLEQPYLDLAKKVLDEGHFKPDRTHTGTYSIFGHQMRFDLSKGFPLLTTKKVPFGLIKSELLWFLHGDTNIRFLLQHRNHIWDEWAFEKWVKSDEYHGPDMTDFGHRSQKDPEFAAVYHEEMAKFDDRVLHDDAFAAKYGDLGLVYGSQWRAWHTSKGDTIDQLGDVIEQIKTHPYSRRLIVSAWNPEDVPTMALPPCHTLYQFYVNDGKLSLQLYQRSADIFLGVPFNIASYALLTHLVAHECGLEVGEFIHTFGDAHLYVNHLDQIKEQLSRTPRPAPTLQLNPDKHDIFDFDMKDIKLLNYDPYPAIKAPVAV

Key:
[1] = target: T1, Thymidylate synthase (Lactobacillus casei) (UniProt P00469); assay: Inhibition of Lactobacillus casei thymidylate synthetase using dl-5,10-Methylene tetrahydropteroyl-L-glutamate as substrate at 9.2 x 10^-5 M relative to control; conditions: Lacticaseibacillus casei
T1 sequence (whole entry): B1 chain

[2] = target: T1, Thymidylate synthase (Lactobacillus casei); assay: Inhibition of Lactobacillus casei thymidylate synthetase using dl-5,10-Methylene tetrahydropteroyl-L-glutamate as substrate at 9.2 x 10^-5 M by spectrophotometric analysis; conditions: Lacticaseibacillus casei
[3] = target: T1, Thymidylate synthase (Lactobacillus casei); assay: Inhibition of Lactobacillus casei thymidylate synthetase at 1.7 x 10^-6 M relative to control; conditions: Lacticaseibacillus casei
[4] = target: T1, Thymidylate synthase (Lactobacillus casei); assay: Inhibition of Lactobacillus casei thymidylate synthetase using dl-5,10-Methylene tetrahydropteroyl-L-glutamate as substrate at 1 x 10^-4 M relative to control; conditions: Lacticaseibacillus casei
[5] = target: T1, Thymidylate synthase (Lactobacillus casei); assay: Inhibition of Lactobacillus casei thymidylate synthetase using dl-5,10-Methylene tetrahydropteroyl-L-glutamate as substrate at 1 x 10^-4 M by spectrophotometric analysis; conditions: Lacticaseibacillus casei
Pediococcus [6] = assay: Induction of growth of Pediococcus cerevisiae ATCC 8081 up to 5 ug/mL; format: functional
Enterococcus faecium [7] = assay: Induction of growth of Streptococcus faecium ATCC 8043 up to 5 ug/mL; format: functional, organism-based
Lacticaseibacillus casei [8] = assay: Induction of growth of Lactobacillus casei ATCC 7469 up to 5 ug/mL; format: functional, organism-based
Pediococcus [9] = assay: Growth inhibition of Pediococcus cerevisiae ATCC 8081 up to 5 ug/mL; format: functional
Method in brief: (§1)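 Media were as follows. L. casei ATCC 7469 was grown on folate assay broth with folate at 1 ng/mL. P. cerevisiae ATCC 8081 was grown on CF assay medium with dl-5-formyltetrahydrofolate at 1 ng/mL. S. faecium ATCC 8043 was grown on Flynn medium with folate at 1 ng/mL.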

Enterococcus faecium [10] = assay: Growth inhibition of Streptococcus faecium ATCC 8043 up to 5 ug/mL; format: functional, organism-based; method in brief: as §1
Lacticaseibacillus casei [11] = assay: Growth inhibition of Lactobacillus casei ATCC 7469 up to 5 ug/mL; format: functional, organism-based; method in brief: as §1
[12] = target: T1, Thymidylate synthase (Lactobacillus casei); assay: Activity of Lactobacillus casei thymidylate synthetase at 3 x 10^-4 M by spectrophotometric analysis; conditions: Lacticaseibacillus casei
[13] = target: T1, Thymidylate synthase (Lactobacillus casei); assay: Activity of Lactobacillus casei thymidylate synthetase assessed as release of [3H] from [5-3H]-deoxyuridine 5' phosphate at 3 x 10^-4 M; conditions: Lacticaseibacillus casei
[14] = target: T1, Thymidylate synthase (Lactobacillus casei); assay: Inhibition of Lactobacillus casei thymidylate synthetase using dl-5,10-Methylene tetrahydropteroyl-L-glutamate as substrate at 1.3 x 10^-5 M relative to control; conditions: Lacticaseibacillus casei
[15] = target: Dihydrofolate reductase (Lactobacillus casei) (UniProt P00381); assay: Inhibition of Lactobacillus casei dihydrofolate reductase using 7,8-Dihydropteroyl-L-glutamate as substrate at 1.5 x 10^-5 M by spectrophotometric analysis; conditions: Lacticaseibacillus casei
[16] = target: Dihydrofolate reductase (Lactobacillus casei) (UniProt P00381); assay: Inhibition of Lactobacillus casei dihydrofolate reductase using 7,8-Dihydropteroyl-L-glutamate as substrate at 1.5 x 10^-5 M relative to control; conditions: Lacticaseibacillus casei
[17] = target: T1, Thymidylate synthase (Lactobacillus casei); assay: Activity of Lactobacillus casei thymidylate synthetase at 4.5 x 10^-5 M by spectrophotometric analysis; conditions: Lacticaseibacillus casei
[18] = target: T1, Thymidylate synthase (Lactobacillus casei); assay: Inhibition of Lactobacillus casei thymidylate synthetase using dl-5,10-Methylene tetrahydropteroyl-L-glutamate as substrate at 1.3 x 10^-5 M by spectrophotometric analysis; conditions: Lacticaseibacillus casei
[19] = target: T1, Thymidylate synthase (Lactobacillus casei); assay: Activity of Lactobacillus casei thymidylate synthetase assessed as release of [3H] from [5-3H]-deoxyuridine 5' phosphate at 4.5 x 10^-5 M; conditions: Lacticaseibacillus casei
[20] = target: T1, Thymidylate synthase (Lactobacillus casei); assay: Inhibition of Lactobacillus casei thymidylate synthetase using dl-5,10-Methylene tetrahydropteroyl-L-glutamate as substrate at 2.4 x 10^-5 M by spectrophotometric analysis; conditions: Lacticaseibacillus casei
[21] = target: T1, Thymidylate synthase (Lactobacillus casei); assay: Inhibition of Lactobacillus casei thymidylate synthetase using dl-5,10-Methylene tetrahydropteroyl-L-glutamate as substrate at 2.4 x 10^-5 M relative to control; conditions: Lacticaseibacillus casei
[22] = target: T1, Thymidylate synthase (Lactobacillus casei); assay: Inhibition of Lactobacillus casei thymidylate synthetase using dl-5,10-Methylene tetrahydropteroyl-L-glutamate as substrate at 3.3 x 10^-5 M by spectrophotometric analysis; conditions: Lacticaseibacillus casei
[23] = target: T1, Thymidylate synthase (Lactobacillus casei); assay: Activity of Lactobacillus casei thymidylate synthetase at 7 x 10^-5 M by spectrophotometric analysis; conditions: Lacticaseibacillus casei
[24] = target: T1, Thymidylate synthase (Lactobacillus casei); assay: Inhibition of Lactobacillus casei thymidylate synthetase using dl-5,10-Methylene tetrahydropteroyl-L-glutamate as substrate at 3.3 x 10^-5 M relative to control; conditions: Lacticaseibacillus casei
[25] = target: T1, Thymidylate synthase (Lactobacillus casei); assay: Inhibition of Lactobacillus casei thymidylate synthetase using l-5,10-Methylene tetrahydropteroyl-L-glutamate as substrate at 6.3 x 10^-5 M by spectrophotometric analysis; conditions: Lacticaseibacillus casei
[26] = target: T1, Thymidylate synthase (Lactobacillus casei); assay: Inhibition of Lactobacillus casei thymidylate synthetase using l-5,10-Methylene tetrahydropteroyl-L-glutamate as substrate at 6.3 x 10^-5 M relative to control; conditions: Lacticaseibacillus casei
[27] = substrate: Nc1nc(=O)c2c([nH]1)NCC1CN(c3ccc(C(=O)N[C@@H](CCC(=O)O)C(=O)O)cc3)CN21; assay: Activity of Lactobacillus casei thymidylate synthetase by spectrophotometric analysis; conditions: Lacticaseibacillus casei

Sequence of Dihydrofolate reductase (Lactobacillus casei) (P00381 whole entry): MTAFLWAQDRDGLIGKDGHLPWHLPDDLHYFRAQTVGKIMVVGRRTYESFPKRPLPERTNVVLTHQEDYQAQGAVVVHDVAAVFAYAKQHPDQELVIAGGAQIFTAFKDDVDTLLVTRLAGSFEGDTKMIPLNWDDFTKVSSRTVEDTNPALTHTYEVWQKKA

| Molecule | Activity (Pediococcus [6]) | Activity (Enterococcus faecium [7]) | Activity (Lacticaseibacillus casei [8]) | growth inhibition (GI) (Pediococcus [9]) | growth inhibition (GI) (Enterococcus faecium [10]) | growth inhibition (GI) (Lacticaseibacillus casei [11]) | other results |
| --- | --- | --- | --- | --- | --- | --- | --- |
| Nc1nc2c(c(=O)[nH]1)N=C(CNc1ccc(C(=O)N[C@H](CCC(=O)O)C(=O)O)cc1)CN2 | – | – | – | – | – | – | inhibition [1]: 10%; deltaOD [2]: 0.027 min⁻¹ |
| CN(Cc1ccc2nc(N)nc(O)c2c1)c1ccc(C(=O)N[C@@H](CCC(=O)O)C(=O)O)cc1 | – | – | – | – | – | – | inhibition [3]: 83% |
| Nc1nc(=O)c2c([nH]1)NCC(CNc1ccc(C(=O)N[C@@H](CCC(=O)O)C(=O)O)cc1)=N2 | – | – | – | – | – | – | inhibition [4]: 26%; deltaOD [5]: 0.02 min⁻¹ |
| Nc1nc(=O)c2c([nH]1)NCC1CN(c3ccc(C(=O)N[C@@H](CCC(=O)O)C(=O)O)cc3)CN21 (mixture of isomers) | inactive | inactive | inactive | inactive | inactive | inactive | deltaOD [12]: 0.03 min⁻¹; Activity [13]: 71000 cpm |
| Nc1nc2c(c(=O)[nH]1)N1CN(c3ccc(C(=O)N[C@H](CCC(=O)O)C(=O)O)cc3)CC1CN2 (stereo in doubt; form 2) | inactive | inactive | inactive | inactive | inactive | inactive | inhibition [14]: 0%; deltaOD [15]: 0.032 min⁻¹; inhibition [16]: 0%; deltaOD [17]: 0 min⁻¹; deltaOD [18]: 0.03 min⁻¹; Activity [19]: < 2000 cpm |
| Nc1nc2c(c(=O)[nH]1)N1CN(c3ccc(C(=O)N[C@H](CCC(=O)O)C(=O)O)cc3)CC1CN2 (stereo in doubt; form 1) | inactive | inactive | inactive | inactive | inactive | inactive | deltaOD [15]: 0.032 min⁻¹; inhibition [16]: 0%; deltaOD [20]: 0.03 min⁻¹; deltaOD [17]: 0 min⁻¹; inhibition [21]: 0%; Activity [19]: < 2000 cpm |
| Nc1nc2c(c(=O)[nH]1)N1CN(c3ccc(C(=O)N[C@H](CCC(=O)O)C(=O)O)cc3)CC1CN2 (mixture of isomers) | inactive | inactive | inactive | inactive | inactive | inactive | deltaOD [22]: 0.03 min⁻¹; deltaOD [23]: 0 min⁻¹; inhibition [24]: 0% |
| Nc1nc(=O)c2c([nH]1)NCC1CN(c3ccc(C(=O)N[C@@H](CCC(=O)O)C(=O)O)cc3)CN21 (stereo in doubt) | inactive | inactive | inactive | inactive | inactive | inactive | deltaOD [25]: 0.02 min⁻¹; inhibition [26]: 14% |
| B1 | – | – | – | – | – | – | Km [27]: 15 µM |
